Source: ChEMBL document CHEMBL3526071, “Predicting phenolic acid absorption in Caco-2 cells: a theoretical permeability model and mechanistic study” (Drug Metab Dispos, 2012)
One block for each molecule: values may come before it. Where a SMILES comes first, the peptide text is derived from it.

Assays:
[1] = 1-Octanol-water distribution coefficient, log D of the compound at pH 7.4; assay type: physicochemical
[2] = Efflux ratio of apparent permeability from basolateral to apical side over apical to basolateral side in human Caco2 cells at 500 uM after 1 hr by HPLC-DAD analysis; assay type: ADME, cell-based; conditions: Caco-2
[3] = Apparent permeability across human Caco2 cells with low TEER resistance at 500 uM after 1 hr by HPLC-DAD analysis; assay type: ADME, cell-based; conditions: Caco-2
Method in brief: (§1)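 Caco-2 (passages 30–50) seeded at 6 × 10^4 cells/cm2 on 0.4-μm polycarbonate Transwell inserts and grown 21 days. Monolayer resistance varied by 15-min preincubation in HBSS pH 7.4 with 18 μM or 3.6 mM CaCl2. 500 μM compound added apically in HBSS at the same CaCl2. 1 h, 37°C, no stirring. TEER measured before and after, corrected for cell-free insert. Receiver quantified by HPLC-DAD. n = 3.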

[4] = 1-Octanol-water distribution coefficient, log D of the compound at pH 7.4 by shake flask method; assay type: physicochemical
[5] = Apparent permeability from apical to basolateral side in human Caco2 cells at 500 uM at pH 7.4 after 1 hr by HPLC-DAD analysis; assay type: ADME, cell-based; conditions: Caco-2, pH 7.4
Method in brief: (§2)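 Differentiated Caco-2 monolayers after 21+ days on Transwells, equilibrated 15 min in HBSS with 1.8 mM CaCl2, pH 7.4. 500 μM compound (from DMSO stock) in the donor, apical or basal. Both sides pH 7.4. 1 h at 37°C, 5% CO2. Receiver measured by HPLC-DAD with recovery correction. Papp calculated from receiver amount over time versus initial donor amount. Mean ± S.D., n = 3.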

[6] = Apparent permeability from basolateral to apical side in human Caco2 cells at 500 uM at pH 7.4 after 1 hr by HPLC-DAD analysis; assay type: ADME, cell-based; conditions: Caco-2, pH 7.4; method in brief: as §2
[7] = Apparent permeability across human Caco2 cells with high TEER resistance at 500 uM after 1 hr by HPLC-DAD analysis; assay type: ADME, cell-based; conditions: Caco-2; method in brief: as §1
[8] = Oral bioavailability in human; assay type: ADME, organism-based; conditions: in vivo
[9] = 1-octanol/water, read-out: logD

SMILES: OC[C@H]1OC(O)[C@H](O)[C@@H](O)[C@@H]1O (some centres undefined) [DEXTROSE]
logD [1, 9]: -2.83

SMILES: CC(=O)CC(c1ccccc1)c1c(O)c2ccccc2oc1=O (centres undefined) [WARFARIN]
logD [1, 9]: 0.9

SMILES: CC(C)n1c(/C=C/C(O)CC(O)CC(=O)O)c(-c2ccc(F)cc2)c2ccccc21 (centres undefined) [FLUVASTATIN]
logD [1, 9]: 1.09

SMILES: C=CCc1ccccc1OCC(O)CNC(C)C (centres undefined) [ALPRENOLOL]
logD [4]: 1.08

SMILES: CC(C)(C)S(=O)(=O)C[C@@H](Cc1ccccc1)C(=O)N[C@@H](Cc1cnc[nH]1)C(=O)N[C@@H](CC1CCCCC1)[C@@H](O)[C@@H](O)C1CC1
logD [1, 9]: 2.75

SMILES: NCC(=O)N1CCC[C@H]1C(=O)O [GLYCYL PROLINE] (H-Gly-Pro-OH)
logD [1, 9]: -3.32

SMILES: OC[C@@H](O)[C@@H](O)[C@H](O)[C@H](O)CO [MANNITOL]
bioavailability [8]: 16%
logD [1, 9]: -3.1

SMILES: O=C(O)c1ccccc1O [SALICYLIC ACID]
bioavailability [8]: 100%
logD [1, 9]: -1.44
logD [4]: -2.34

SMILES: COCCc1ccc(OCC(O)CNC(C)C)cc1 (centres undefined) [METOPROLOL]
logD [4]: -0.24

SMILES: COCC(=O)O[C@]1(CCN(C)CCCc2nc3ccccc3[nH]2)CCc2cc(F)ccc2[C@@H]1C(C)C [MIBEFRADIL]
logD ([1]; octanol/water): 3.66

SMILES: N=C(N)NCC1COc2ccccc2O1 (centres undefined) [GUANOXAN]
logD [1, 9]: -0.83

SMILES: Cc1ccnc2c1NC(=O)c1cccnc1N2C1CC1 [NEVIRAPINE]
bioavailability [8]: > 90%
logD [1, 9]: 1.81

SMILES: COC1=CC(=O)C[C@@H](C)[C@]12Oc1c(Cl)c(OC)cc(OC)c1C2=O [GRISEOFULVIN]
logD [1, 9]: 2.47

SMILES: CC(C)(C)NCC(O)COc1ccc(NC(=O)NC2CCCCC2)cc1 (centres undefined) [TALINOLOL]
bioavailability [8]: 55%
logD [1, 9]: 1.1

SMILES: CN/C(=N/CCSCc1nc[nH]c1C)NC#N [CIMETIDINE]
logD [1, 9]: -0.4

Now from value to molecule:

efflux ratio at 1 h, 500 µM [2]: 1
Papp at 1 h, 500 µM [3]: 11.2 ×10⁻⁶ cm/s
logD [4]: -1.19
Papp A→B at 1 h, 500 µM [5]: 10 ×10⁻⁶ cm/s
Papp B→A at 1 h, 500 µM [6]: 10.2 ×10⁻⁶ cm/s
Papp at 1 h, 500 µM [7]: 10.8 ×10⁻⁶ cm/s
SMILES: COc1cc(/C=C/C(=O)O)ccc1O [FERULATE]

logD [1, 9]: -1.05
SMILES: CSc1ccc2ncn(/C=C/C(=O)O)c(=O)c2c1

Papp at 1 h, 500 µM [3]: 0.77 ×10⁻⁶ cm/s
logD [4]: -3.05
Papp A→B at 1 h, 500 µM [5]: 0.38 ×10⁻⁶ cm/s
Papp B→A at 1 h, 500 µM [6]: 0.33 ×10⁻⁶ cm/s
Papp at 1 h, 500 µM [7]: 0.25 ×10⁻⁶ cm/s
SMILES: O=C(/C=C/c1ccc(O)c(O)c1)O[C@@H]1C[C@](O)(C(=O)O)C[C@@H](O)[C@H]1O [CHLOROGENIC ACID]

efflux ratio at 1 h, 500 µM [2]: 1.1
Papp at 1 h, 500 µM [3]: 1.7 ×10⁻⁶ cm/s
logD [4]: -2.79
Papp A→B at 1 h, 500 µM [5]: 0.25 ×10⁻⁶ cm/s
Papp B→A at 1 h, 500 µM [6]: 0.28 ×10⁻⁶ cm/s
Papp at 1 h, 500 µM [7]: 0.31 ×10⁻⁶ cm/s
SMILES: COc1cc(/C=C/C(=O)O[C@@H]2C[C@](O)(C(=O)O)C[C@@H](O)[C@H]2O)ccc1O

logD [1, 9]: 0
SMILES: CN1C(C(=O)Nc2ccccn2)=C(O)c2ccccc2S1(=O)=O [PIROXICAM]

logD ([1]; octanol/water): 3.48
SMILES: CCOC(=O)C1=C(C)NC(C)=C(C(=O)OC)C1c1cccc(Cl)c1Cl (centres undefined) [FELODIPINE]

efflux ratio at 1 h, 500 µM [2]: 1.1
logD [4]: -1.01
Papp A→B at 1 h, 500 µM [5]: 19.9 ×10⁻⁶ cm/s
Papp B→A at 1 h, 500 µM [6]: 21.7 ×10⁻⁶ cm/s
SMILES: COc1ccc(/C=C/C(=O)O)cc1OC

logD [1, 9]: 0.53
SMILES: COC(=O)c1ccccc1-c1c2ccc(=N)cc-2oc2cc(N)ccc12 [RHODAMINE123]

logD [1, 9]: -2.59
SMILES: CNC[C@H](O)c1ccc(O)c(O)c1 [EPINEPHRINE]

bioavailability [8]: 100%
SMILES: CC(=O)Oc1ccccc1C(=O)O [ASPIRIN]

logD ([1]; octanol/water): -1.22
SMILES: N[C@@H](Cc1ccc(O)c(O)c1)C(=O)O [LEVODOPA]

efflux ratio at 1 h, 500 µM [2]: 5.4
Papp at 1 h, 500 µM [3]: 0.68 ×10⁻⁶ cm/s
logD [4]: -1.04
Papp A→B at 1 h, 500 µM [5]: 0.14 ×10⁻⁶ cm/s
Papp B→A at 1 h, 500 µM [6]: 0.72 ×10⁻⁶ cm/s
Papp at 1 h, 500 µM [7]: 0.05 ×10⁻⁶ cm/s
SMILES: O=C(/C=C/c1ccc(O)c(O)c1)O[C@@H]1C[C@](O)(C(=O)O)C[C@@H](OC(=O)/C=C/c2ccc(O)c(O)c2)[C@H]1O

bioavailability [8]: 100%
SMILES: Cc1c(N(C)C)c(=O)n(-c2ccccc2)n1C [AMINOPYRINE]

logD [1, 9]: -1.4
SMILES: CC(=O)Nc1ccc(OCC(O)CNC(C)C)cc1 (centres undefined) [PRACTOLOL]

Papp A→B at 1 h, 500 µM [5]: 1.4 ×10⁻⁶ cm/s
Papp B→A at 1 h, 500 µM [6]: 1.7 ×10⁻⁶ cm/s
SMILES: O=C(O)/C=C/c1ccc(O)c(O)c1 [CAFFEIC ACID]

logD [1, 9]: 2.5
SMILES: O=C1NC(=O)C(c2ccccc2)(c2ccccc2)N1 [PHENYTOIN]
